Test results from ChEMBL document CHEMBL3603821, “Optimization of N-aryl-6-methoxy-1,2,3,4-tetrahydroquinolines as tubulin polymerization inhibitors” (Bioorg Med Chem, 2015).
Converted amounts (≈) assume the structure as drawn.

Key:
Tubulin = assay: Inhibition of tubulin (unknown origin) assembly pre-incubated for 15 mins before GTP addition measured after 20 mins by turbidimetry; assay type: protein-complex assay, Homo sapiens
DU-145 = assay: Antiproliferative activity against human DU145 cells assessed as cell growth inhibition by SRB assay; assay type: functional
Summary of the method: (§1)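 SRB assay in a human tumor cell line panel (A-549 lung, KB nasopharyngeal, P-glycoprotein-overexpressing KBvin, DU145 prostate).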

Tubulin (Homo sapiens) [1] = molecular target: T1, Tubulin (Homo sapiens) (UniProt P68371+Q9H4B7+P0DPH7+P68366+Q13509+Q71U36+P04350+Q3ZCM7+P07437+P68363+Q9BQE3+Q6PEY2+Q13885+Q9BVA1+Q9BUF5); assay: Displacement of [3H]-colchicine from tubulin (unknown origin) at 5 uM after 10 mins; assay type: protein-complex assay
Summary of the method: (§2)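 Radioligand binding competition: 1.0 μM tubulin incubated with 5.0 μM [3H]colchicine plus inhibitor at 5.0 or 1.0 μM for 10 min at 37 °C. At that point control binding is about 40–60% of maximum. Result is percent inhibition of colchicine binding ± SD.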

KB = assay: Antiproliferative activity against human KB cells assessed as cell growth inhibition by SRB assay; assay type: functional
A549 = assay: Antiproliferative activity against human A549 cells assessed as cell growth inhibition by SRB assay; assay type: functional; summary of the method: as §1
[2] = Antiproliferative activity against human vincristine-resistant KBVIN cells expressing P-glycoprotein assessed as cell growth inhibition by SRB assay; assay type: functional; summary of the method: as §1
Tubulin (Homo sapiens) [3] = molecular target: T1, Tubulin (Homo sapiens); assay: Displacement of [3H]-colchicine from tubulin (unknown origin) at 1 uM after 10 mins; assay type: protein-complex assay; summary of the method: as §2
[4] = Aqueous solubility of the compound at pH 7.4 by HPLC-UV method; assay type: physicochemical; settings: buffer
[5] = Octanol/water partition coefficient, log P of the compound after 24 hrs by HPLC analysis; assay type: physicochemical
Summary of the method: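 Log P measured at pH 7.4 with HPLC-UV on a C18 column (4.6 × 150 mm, 5 μm). Eluent MeOH/water 80:20 containing 0.04% ammonium acetate, run at 0.8 mL/min, with detection at 254 nm. Value given as mean ± SD of three separate experiments.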

| SMILES | IC50 (Tubulin) [nM] | GI50 (DU-145) [nM] | inhibition (Tubulin (Homo sapiens) [1]) [%] | GI50 (KB) [nM] | GI50 (A549) [nM] | GI50 [2] [nM] | inhibition (Tubulin (Homo sapiens) [3]) [%] | solubility [4] [µg/mL] | logP [5] |
| --- | --- | --- | --- | --- | --- | --- | --- | --- | --- |
| COc1ccc2c(c1)CCCN2c1nccc2ccccc12 | 2600 | 1470 | 37 | 1720 | 2080 | 1640 | – | – | – |
| COc1ccc2c(c1)CCCN2c1ccnc2ccccc12 | – | 180 | – | 160 | 200 | 180 | – | – | – |
| COc1ccc2c(c1)CCCN2c1cccc2cccnc12 | > 20000 | 12800 | – | 16200 | 12100 | 8710 | – | – | – |
| COc1ccc2c(c1)CCCN2c1ncnc2ccccc12 | 1300 | – | 91 | 14 | 18 | 19 | 69 | – | – |
| COc1ccc2c(c1)CCCN2c1nc(F)nc2[nH]cnc12 | – | 25500 | – | > 33000 | 23600 | 27100 | – | – | – |
| COc1ccc2c(c1)CCCN2c1nc(NC2CC2)nc2ccccc12 | 1300 | 16 | 89 | 13 | 16 | – | 56 | 2.55 (≈ 7.36 µM) | 4.13 |
| COc1ccc(/C=C\c2cc(OC)c(OC)c(OC)c2)cc1O [COMBRETASTATIN A4] | – | – | – | 3.6 | 84.1 | 1.2 | – | – | – |
| COc1ccc2c(c1)CCCN2c1nc(NC2CCCC2)nc2ccccc12 | 5700 | 1290 | 29 | 1190 | 1340 | 1420 | – | – | – |
| COc1ccc2c(c1)CCCN2c1nc(NCCCO)nc2ccccc12 | 850 | 20 | 78 | 18 | 16 | 19 | 49 | 75.6 (≈ 207 µM) | 3.43 |
| COc1ccc2c(c1)CCCN2c1nc(N(C)C)nc2ccccc12 | – | 150 | – | 140 | 170 | 200 | – | – | – |
| COc1ccc2c(c1)CCCN2c1nc(N)nc2[nH]cnc12 | – | 18000 | – | 17500 | 19400 | 18900 | – | – | – |
| CC(=O)O[C@H]1C(=O)[C@@]2(C)[C@H]([C@H](OC(=O)c3ccccc3)[C@]3(O)C[C@H](OC(=O)[C@H](O)[C@@H](NC(=O)c4ccccc4)c4ccccc4)C(C)=C1C3(C)C)[C@]1(OC(C)=O)CO[C@@H]1C[C@@H]2O [PACLITAXEL] | – | 6 | – | 6.4 | 7.6 | 1210 | – | – | – |
| COc1ccc2c(c1)CCCN2c1nc(OC)nc2ccccc12 | – | 21 | – | 26 | 24 | 30 | – | – | – |
| COc1ccc2c(c1)CCCN2c1cncc2ccccc12 | 3300 | 920 | 39 | 1480 | 1950 | 1540 | – | – | – |
| COc1ccc2c(c1)CCCN2c1ncnc2[nH]cnc12 | – | > 35000 | – | > 35000 | > 35000 | > 35000 | – | – | – |
